ChEMBL document CHEMBL1136556, “Synthesis and SAR of alpha-acylaminoketone ligands for control of gene expression” (2003)

Legend:
Format in all cases: functional
[1] = target: T1, Ecdysone receptor (Bombyx mori) (UniProt P49881); assay: Agonist activity against Bombyx mori ecdysone receptor
T1 sequence (whole entry): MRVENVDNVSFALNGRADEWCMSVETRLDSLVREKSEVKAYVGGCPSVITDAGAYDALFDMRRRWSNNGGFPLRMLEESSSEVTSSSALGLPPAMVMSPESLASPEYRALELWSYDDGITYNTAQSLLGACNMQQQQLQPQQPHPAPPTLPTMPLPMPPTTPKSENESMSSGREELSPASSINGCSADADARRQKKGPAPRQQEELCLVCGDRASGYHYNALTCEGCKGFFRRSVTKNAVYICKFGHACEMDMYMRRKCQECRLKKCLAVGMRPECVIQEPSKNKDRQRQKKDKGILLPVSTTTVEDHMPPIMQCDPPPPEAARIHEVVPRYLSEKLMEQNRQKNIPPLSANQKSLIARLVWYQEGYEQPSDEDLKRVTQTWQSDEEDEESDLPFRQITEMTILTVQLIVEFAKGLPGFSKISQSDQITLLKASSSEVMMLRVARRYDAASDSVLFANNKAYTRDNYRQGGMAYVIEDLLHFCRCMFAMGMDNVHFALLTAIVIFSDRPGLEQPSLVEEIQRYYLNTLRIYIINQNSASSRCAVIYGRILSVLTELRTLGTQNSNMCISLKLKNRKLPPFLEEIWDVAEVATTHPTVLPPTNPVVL
Procedure, shortened: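 HEK-293 clone Z3 stably expressing Bombyx mori EcR with a β-galactosidase reporter under an ecdysone response element. Cells seeded at 2.5 × 10⁴ cells mL⁻¹ and held 24 h at 37 °C, 5% CO₂. Ligands from 10 mM DMSO stocks were diluted 100-fold in medium (final DMSO 0.03%). Luminescence read at 48 h; dose-response value is the dose giving 50% of maximal transactivation.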

[2] = system: HEK293; assay: Dose response transactivation assay result expressed as dose affording 50% of max transactivation; conditions: Homo sapiens, read-out: LC50
Procedure, shortened: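 HEK-293 clone Z3 engineered to express Bombyx mori EcR, with a β-galactosidase gene under an ecdysone response element. Cells seeded at 2.5 × 10⁴ cells mL⁻¹, grown 24 h at 37 °C in 5% CO₂, then dosed across a concentration series from 10 mM DMSO stocks. Final DMSO 0.03%. Bioluminescent β-gal readout at 48 h; value is dose giving 50% of maximum transactivation.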

[3] = Ratio of max level of gene expression of compound to max level of gene expression with compound 1d
Procedure, shortened: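 Dose-response assay in Z3 HEK-293 cells (Bombyx mori EcR, ecdysone response element–β-galactosidase reporter), 48 h ligand exposure, final DMSO 0.03%, bioluminescent read-out. Value is the compound's maximal reporter expression divided by the maximal expression given by the reference dibenzoylhydrazine ecdysone agonist.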

Row | Structure (SMILES) | Fold induction [1] | EC50 (transactivation) [2] | Rel Max FI [3]
1 | COc1ccc(C(=O)C2(NC(=O)c3cccc(OC)c3C)CCCC2)cc1 | 5 | – | –
2 | COc1cccc(C(=O)NC2(C(=O)c3cc(C)cc(C)c3)CCCC2)c1C | 660 | 1.9 µM | 0.85
3 | COc1cccc(C(=O)NC(C)(C(=O)c2ccc(F)c(C)c2)C(C)C)c1C (stereo unspecified) | – | – | 0.24
4 | CCC(CC)(NC(=O)c1cccc(OC)c1C)C(=O)c1ccc(C)cc1 | 8 | – | –
5 | CC(C)(NC(=O)c1ccc2c(c1)OCO2)C(=O)c1ccccc1 | 1 | – | –
6 | CCC(CC)(NC(=O)c1cccc(OC)c1C)C(=O)c1ccccc1OC | 384 | 6.2 µM | 0.29
7 | O=C(NC1(C(=O)c2ccccc2)CCCC1)c1ccccc1 | 2 | – | –
8 | COc1cccc(C(=O)NC(C)(C)C(=O)c2ccccc2)c1C | 2 | – | –
9 | CCC(CC)(NC(=O)c1cccc(OC)c1C)C(=O)c1ccccc1 | 11 | – | –
10 | O=C(NC1(C(=O)c2ccccc2)CCCC1)c1ccc2c(c1)OCO2 | 1 | – | –
11 | CCC(CC)(NC(=O)c1cccc(OC)c1C)C(=O)c1ccc(OC)cc1 | 4 | – | –
12 | Cc1ccccc1C(=O)NC(C)(C)C(=O)c1ccccc1 | 1 | – | –
13 | Cc1ccccc1C(=O)NC1(C(=O)c2ccccc2)CCCC1 | 2 | – | –
14 | CCC(CC)(NC(=O)c1cccc(OC)c1C)C(=O)c1cccc(C)c1 | 525 | 6.6 µM | 0.25
15 | COc1cccc(C(=O)C(C)(NC(=O)c2cccc(OC)c2C)C(C)C)c1 (stereo unspecified) | 35 | 25.5 µM | 0.12
16 | CCC(CC)(NC(=O)c1cccc(OC)c1C)C(=O)c1cccc(OC)c1 | 256 | 33.3 µM | 0.01
17 | COc1cccc(C(=O)NC2(C(=O)c3ccc(C)cc3)CCCC2)c1C | 21 | – | –
18 | CCC(CC)(NC(=O)c1cccc(OC)c1C)C(=O)c1cc(C)cc(C)c1 | 1000 | 4.5 µM | 0.6
19 | COc1ccccc1C(=O)C1(NC(=O)c2cccc(OC)c2C)CCCC1 | 1200 | 5.2 µM | 0.7

Row | Structure (SMILES) | Fold induction [1] | EC50 (transactivation) [2] | Rel Max FI [3]
20 | COc1cccc(C(=O)NC(C)(C(=O)c2ccccc2C)C(C)C)c1C (stereo unspecified) | 452 | 18 µM | 0.26
21 | CCC(CC)(NC(=O)c1cccc(OC)c1C)C(=O)c1ccc(F)cc1 | 60 | 13.7 µM | 0.04
22 | CCc1ccc(C(=O)NC(C)(C)C(=O)c2ccccc2)cc1 | 2 | – | –
23 | COc1ccccc1C(=O)C(C)(NC(=O)c1cccc(OC)c1C)C(C)C (stereo unspecified) | 599 | 15 µM | 0.2
24 | COc1cccc(C(=O)NC2(C(=O)c3ccccc3)CCCC2)c1 | 2 | – | –
25 | COc1cccc(C(=O)NC(C)(C(=O)c2ccccc2)C(C)C)c1C (stereo unspecified) | 71 | 33.3 µM | 0.04
26 | CCC(CC)(NC(=O)c1cccc(OC)c1C)C(=O)c1ccc(F)c(C)c1 | 223 | 10.4 µM | 0.07
27 | COc1cccc(C(=O)NC2(C(=O)c3cccc(C)c3)CCCC2)c1C | 291 | 3.4 µM | 0.46
28 | COc1cccc(C(=O)NC2(C(=O)c3ccc(F)cc3)CCCC2)c1C | 218 | 15 µM | 0.14
29 | COc1cccc(C(=O)NC(C)(C(=O)c2ccc(C)cc2)C(C)C)c1C (stereo unspecified) | 31 | 20 µM | 0.05
30 | CC(C)(NC(=O)c1ccccc1)C(=O)c1ccccc1 | 1 | – | –
31 | CCC(CC)(NC(=O)c1cccc(OC)c1C)C(=O)c1ccccc1C | 5 | – | –
32 | COc1cccc(C(=O)NC(C)(C(=O)c2cc(C)cc(C)c2)C(C)C)c1C (stereo unspecified) | 751 | 2.1 µM | 0.75
33 | COc1cccc(C(=O)NC2(C(=O)c3ccccc3C)CCCC2)c1C | 30 | – | –
34 | COc1cccc(C(=O)NC(C)(C)C(=O)c2ccccc2)c1 | 1 | – | –
35 | COc1cccc(C(=O)NC2(C(=O)c3ccc(F)c(C)c3)CCCC2)c1C | 487 | 3.5 µM | 0.43
36 | COc1cccc(C(=O)NC(C)(C(=O)c2cccc(C)c2)C(C)C)c1C (stereo unspecified) | 370 | 8.6 µM | 0.47
37 | COc1cccc(C(=O)C2(NC(=O)c3cccc(OC)c3C)CCCC2)c1 | – | – | 0.12
38 | COc1cccc(C(=O)NC2(C(=O)c3ccccc3)CCCC2)c1C | 71 | 2.7 µM | 0.14
